Bioassay records from PubChem BioAssay.
This is a sample that favours compounds with a hit; in the whole collection about 4.9% have one here.
APP 5'UTR act – APP 5'UTR luciferase reporter activation | SH-SY5Y APP 5'UTR luciferase reporter, luminescence; zero percent = DMSO vehicle wells | activation, % at 2 µM | 1% of 190,000 active | AID 1276;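 active means activation above a set limit, based on mean plus 3 SD of controls, cut at about 140% in these data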
STAT3 inh – inhibitors of IL-6 induced STAT3 signaling | U3A cells, IL-6 STAT3-luciferase reporter, luminescence; host cell line lacks STAT1 | inhibition, % at 5.5 µM | 0.89% of 190,000 active;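 active means inhibition above the mean inhibition across all screened compounds plus 3 SD, cut at about 44% in these data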;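 further: 0% = DMSO only wells and 100% = 100 µM nifuroxazide control wells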
NF-kB expr up – raises NF-kB expression in human neuronal cells; NF-kB reporter expression; active compounds read high; fold change at 12.5 µM; 1.6% of 190,000 active; AID 1239; in the data active means fold change above about 3.3
STAT3 activator – STAT3 signaling activation; U3A cells, IL-6 STAT3-luciferase reporter, luminescence; 100% = signal with IL-6 EC80 alone; AID 871; activation (% of control), % at 5.6 µM; 0.91% of 190,000 active;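 active means activation above the screen-wide mean of compound activation plus 3 SD, cut at about 130% in these data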;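 further: 0% = background luminescence of wells with medium and substrate only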
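Assay system – human STAT1-deficient U3A cells with stable STAT3-luciferase reporter · Also added – IL-6 (33 ng/mL) · Schedule – compound 1 h, then IL-6 6 h at 37 °C · Technique – reporter luminescence signal · Evaluation – % activation versus median of IL-6-stimulated wells · Benchmarks – IL-6-only wells as 100% reference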
STAT1 act – STAT1 signaling activation; activation (% of control), % at 5.5 µM; 2.6% of 200,000 active; NIH 3T3 STAT1-luciferase reporter, IFN-gamma, luminescence; 100% = IFN-gamma alone, no compound; AID 932;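 active means activation above the screen-wide mean activation plus 3 SD, cut at about 130% in these data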;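 further: raw ratio to IFN-gamma control signal so 100% means no change and 0% no light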
STAT1 inh – reduces IFN-gamma driven STAT1 reporter signal. NIH 3T3 STAT1-luciferase reporter, luminescence. inhibition, % at 5.5 µM. 0.35% of 200,000 active. AID 920;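 active means inhibition above a set limit, the mean inhibition across all tested compounds plus 3 SD, cut at about 34% in these data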;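 further: 0% = IFN-gamma with DMSO and 100% = IFN-gamma with 300 µM nifuroxazide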
The depositor's hits bear a star; . = no result given.

SMILES | APP 5'UTR act | STAT3 inh | NF-kB expr up | STAT3 activator | STAT1 act | STAT1 inh
O=C(NCc1ccccc1)c1cnc2n(c1=O)CCS2 | 7 | -3 | 1 | 106 | 102 | -2
CC(C)(C)C(=O)N1CCc2cc(-c3csc(N)n3)ccc21 | 121 | 85* | 1.3 | 28 | 66 | 37*
COC(=O)c1ccc(NC(=O)C(=O)c2cccn2C)cc1 | 1 | 79* | 8.4* | 36 | 56 | 47*
Cc1cccc(C)c1NS(=O)(=O)c1ccc2c(c1)C(=O)c1ccccc1C2=O | . | -4 | 1.3 | 103 | 110 | -11
CCO[C@@H]1OC(C(=O)N2CCN(Cc3ccccc3)CC2)=C[C@H](c2coc3ccccc3c2=O)[C@H]1CCCO | 0 | . | 1.1 | . | 103 | -2
Cc1ccc(O)c(NC(=O)c2cc([N+](=O)[O-])ccc2Cl)c1 | 14 | -22 | 1.1 | 126 | 101 | -3
CN1c2ccsc2/C(=N/Nc2ccc(F)cc2)CS1(=O)=O | 47 | -31 | 1.1 | 126 | 111 | -12
C(=N\Nc1ccccn1)/c1ccc(N2CCOCC2)cc1 | 115 | 23 | 4.5* | 84 | 121 | -24
COc1cc(NC(=O)c2ccccc2)cc(OC)c1 | 137* | 7 | 3.4* | 99 | 113 | -15
CC(C)Oc1ccc(CC2CCC(=O)N(C)C2=O)cc1 (configuration not stated) | 9 | 5 | 1.3 | 95 | 107 | -8
O=C(COC(=O)Cc1ccccc1F)Nc1cccc(S(=O)(=O)NC2=NCCCCC2)c1 | -13 | 9 | 0.99 | 101 | 96 | 3
C/C(=N\OCc1ccc(C#N)cc1)c1ccccc1 | 94 | 27 | 2.6 | 80 | 142* | -45
N#C/C(=N\Nc1cccc(F)c1)C(=N)N1CCCCCC1 | 150* | 19 | 5.2* | 93 | 145* | -50
CNc1cc(CSc2ccc(Cl)cc2)nc(C)n1 | 87 | 0 | 2.4 | 106 | 135* | -38
NC(=O)C1CCN(CC(=O)Nc2cccc(C(=O)Nc3cccc(C(F)(F)F)c3)c2)CC1 | 0 | -14 | 0.76 | 108 | 96 | 5
CCOC(=O)c1ccc(N=C2SC(C(=O)Nc3ccc(C(=O)O)cc3)CC(=O)N2Cc2cccs2)cc1 (configuration not stated) | 15 | 3 | . | 103 | 100 | 1
Cc1nc(Cl)c(C(=O)NC(=O)NCc2ccccc2)c(C)c1Cl | 17 | 2 | 0.99 | 101 | 102 | -2
O=C(CCC(=O)c1cccs1)c1cccs1 | 131 | 18 | 5.2* | 88 | 130* | -33
COc1ccc(O)c(-c2cc(-c3cccc(Br)c3)n[nH]2)c1 | 85 | -1 | 3.4* | 103 | 102 | -2
COC(=O)c1ccc2nc(Nc3nc4c(F)cc(F)cc4s3)sc2c1 | -4 | 94* | 1.3 | 21 | 38 | 70*
COc1cc(/C(C)=N/Nc2ccc(C(=O)O)cc2)cc(OC)c1OC | 66 | -7 | 1.2 | 104 | 96 | 5
CC(=O)c1cccc(NC(=O)c2ccc(-c3ccccc3[N+](=O)[O-])o2)c1 | 121 | -14 | 4* | 109 | 114 | -16
CC(C)C(=O)Nc1ccc(C(=O)Nc2nnc(C(C)(C)C)s2)cc1 | -15 | 11 | 0.85 | 92 | 108 | -8
COc1cccc(C(=O)Nc2cccc(SC)c2)c1 | 83 | -4 | 2.7 | 111 | 129* | -32
CCOC(=O)c1ccccc1NC(=O)c1n[nH]c(=O)c2ccccc12 | 0 | 3 | 3.7* | 102 | 85 | 17
SMILES | APP 5'UTR act | STAT3 inh | NF-kB expr up | STAT3 activator | STAT1 act | STAT1 inh
Cc1cc(/C=C2/SC(=S)N(c3cccc(Cl)c3)C2=O)c(C)n1-c1cccnc1 | -6 | 67* | . | 44 | 86 | 19
COc1ccc(Nc2n[nH]c(C)c2[N+](=O)[O-])cc1 | 35 | -1 | 4.8* | 104 | 121 | -23
CCOc1ccc(C2=NNC(c3cccs3)=Nc3ccc(OC)cc32)cc1 | 8 | -3 | 6.4* | 106 | 100 | 2
CC(=O)N(C)c1ccc(N=Nc2c(C)[nH]n(C(N)=S)c2=O)cc1 | 139* | 22 | 4.5* | 90 | 148* | -53
O=C(Nc1ccc(N2CCCC2)c(Cl)c1)c1cccs1 | 235* | 12 | 7.4* | 94 | 142* | -45
CNc1ncc(C(=O)c2ccc(Br)cc2)s1 | 94 | 2 | 3.5* | 98 | 140* | -43
COc1cc(/C=N/NC(=O)Nc2ccccc2)ccc1OC(C)=O | 39 | -19 | 2 | 118 | 142* | -48
Cn1c(=O)n(C)c2cc(NS(=O)(=O)c3ccc(C(C)(C)C)cc3)ccc21 | 0 | 33 | 0.71 | 75 | 85 | 15
Cc1ccc(NC(=O)C2CC2C)c(Cl)c1 (configuration not stated) | 22 | 6 | 0.97 | 97 | 108 | -10
COc1ccc(OCC(=O)N2N=C(C(F)F)CC2(O)C(F)F)cc1 (configuration not stated) | -4 | 1 | 1.3 | 100 | 97 | 3
Cc1cc(C)c(C(CC(=O)c2cccs2)C(C#N)C#N)c(C)c1 (configuration not stated) | 83 | 5 | 3.1 | 94 | 107 | -7
O=C(/C=C\Nc1ccc2c(c1)OCO2)c1ccc2c(c1)OCO2 | 197* | 60* | 8* | 51 | 51 | 51*
CCCCOc1ccc(-c2cc(C(F)(F)F)c(C#N)c(SCC(=O)O)n2)cc1 | 20 | -4 | 1.4 | 104 | 97 | 2
CC(=NCc1ccco1)c1c(C)[nH]n(-c2nc3ccccc3s2)c1=O | 153* | 11 | 1.5 | 92 | 128 | -43
Cc1cccc(-n2ncc3c(N(CCO)CCO)ncnc32)c1 | 73 | -11 | 1.8 | 109 | 130* | -31
C=CCOc1c(Cl)cc(CNc2ccc(C)c(Cl)c2)cc1OC | -91 | -2 | 3.3 | 105 | 103 | -3
Cn1c(=O)c(C(=O)Nc2cccnc2)c(O)c2ccccc21 | 8 | -36 | . | 134* | 114 | -15
CCOC(=O)N1C(=O)C2(CCCCC2)N(c2ccccc2Cl)C1=S | 3 | -25 | 1 | 118 | 115 | -17
S=C(NC1CCCC1)N1CCN(C/C=C/c2ccccc2)CC1 | 1 | 16 | 1.1 | 90 | 81 | 17
O=c1c2ccccc2nnn1COc1ccc(Cl)cc1Br | 80 | 10 | 1.1 | 94 | 133* | -36
O=C(c1ccc2ccccc2c1)N1CCN(c2ccc(O)cc2)CC1 | 21 | 3 | 4.1* | 104 | 99 | 1
COc1cccc(N=C2SC(CC(=O)Nc3ccccc3)C(=O)N2Cc2ccccn2)c1 (configuration not stated) | 1 | 7 | 1.2 | 101 | 102 | -4
Cc1ccc2nc(COc3ccc(Cl)cc3)cc(=O)n2c1 | 53 | 10 | 2.6 | 101 | 136* | -41
COc1cccc(/C=N/NC(=O)c2cc(-c3cccn3C)n[nH]2)c1 | -2 | 6 | 1 | 100 | 100 | 0
